Experimental data of several laboratories.
Lines come from different studies, so protocols differ.
Target: Mitogen-activated protein kinase kinase kinase 6 (MAP3K6, Homo sapiens, UniProt O95382)
Residues used in one study (O95382 1-1288): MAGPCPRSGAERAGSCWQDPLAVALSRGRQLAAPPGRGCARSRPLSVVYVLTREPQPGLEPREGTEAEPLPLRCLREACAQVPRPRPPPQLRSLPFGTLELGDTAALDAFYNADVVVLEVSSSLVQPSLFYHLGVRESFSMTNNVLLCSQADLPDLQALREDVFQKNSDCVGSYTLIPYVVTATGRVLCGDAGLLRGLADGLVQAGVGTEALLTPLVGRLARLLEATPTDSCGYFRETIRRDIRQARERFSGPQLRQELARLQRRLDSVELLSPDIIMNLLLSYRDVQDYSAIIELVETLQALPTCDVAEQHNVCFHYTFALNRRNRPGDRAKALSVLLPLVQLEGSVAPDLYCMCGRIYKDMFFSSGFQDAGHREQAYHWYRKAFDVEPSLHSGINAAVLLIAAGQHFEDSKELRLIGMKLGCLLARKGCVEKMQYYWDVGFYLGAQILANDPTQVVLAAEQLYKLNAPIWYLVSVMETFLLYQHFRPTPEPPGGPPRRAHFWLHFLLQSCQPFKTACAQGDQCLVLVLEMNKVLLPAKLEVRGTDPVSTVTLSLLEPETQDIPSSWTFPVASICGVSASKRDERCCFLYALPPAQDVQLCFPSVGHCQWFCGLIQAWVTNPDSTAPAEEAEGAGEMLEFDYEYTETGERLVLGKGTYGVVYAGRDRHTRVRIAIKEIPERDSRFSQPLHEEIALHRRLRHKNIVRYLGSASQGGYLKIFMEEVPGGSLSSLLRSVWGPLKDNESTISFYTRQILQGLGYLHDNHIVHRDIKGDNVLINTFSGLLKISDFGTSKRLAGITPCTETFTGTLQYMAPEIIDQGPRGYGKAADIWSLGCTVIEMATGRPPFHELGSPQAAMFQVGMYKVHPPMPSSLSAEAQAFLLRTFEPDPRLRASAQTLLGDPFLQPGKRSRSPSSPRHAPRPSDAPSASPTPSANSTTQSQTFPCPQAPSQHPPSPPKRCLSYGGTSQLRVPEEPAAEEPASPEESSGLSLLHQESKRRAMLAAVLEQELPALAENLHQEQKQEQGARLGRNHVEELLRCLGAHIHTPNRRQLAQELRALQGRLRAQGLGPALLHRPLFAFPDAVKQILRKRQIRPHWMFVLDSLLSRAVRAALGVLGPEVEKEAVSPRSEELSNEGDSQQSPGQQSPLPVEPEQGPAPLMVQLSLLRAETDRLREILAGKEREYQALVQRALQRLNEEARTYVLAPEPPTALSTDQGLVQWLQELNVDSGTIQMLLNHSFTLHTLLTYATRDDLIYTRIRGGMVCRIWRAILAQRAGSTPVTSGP

SMILES | effect on | technique | concentration | remaining binding [%]
CCN1CCN(Cc2ccc(C(=O)Nc3ccc(C)c(Oc4ccc5c(c4)CC(=O)N5)c3)cc2C(F)(F)F)CC1 | binding | competition with immobilised ligand | 1 µM | 100
CN(c1nccc(-c2cnn3ncccc23)n1)C1CC1 | binding |  | 1 µM | 100
CCOCCn1cc(C(=O)Nc2ccc(-n3nc(-c4cccnc4)cc3C(F)(F)F)cn2)ccc1=O | cell-free assay | competition with immobilised ligand | 1 µM | 86
CNC(=O)[C@@H]1CC[C@@H](n2c(-c3ccc4cnccc4c3)nc3ccc(C(=O)NCc4cccc(C(N)=O)c4)cc32)C1 | binding | competition with immobilised ligand | 1 µM | 100
CC1CCCN1c1nccc(-c2cnn3ncccc23)n1 (stereo not shown) | binding |  | 1 µM | 100
CNCc1ccccc1-c1csc([C@H](C)Nc2nc(C)nc3cc(OC)c(OC)cc23)c1 | cell-free assay | competition with immobilised ligand | 1 µM | 100
O=C(c1ccc(Nc2ncc(Cl)c(-c3cc4ccccc4s3)n2)cc1)N1CCC(N2CCCC2)CC1 | binding | competition with immobilised ligand | 1 µM | 80
C=CC(=O)N1CCC(C(=O)NCC(=O)N2CCN(c3nc(-c4cnc(N)nc4C(F)F)nc(N4CCOCC4)n3)CC2)CC1 | binding | competition with immobilised ligand | 1 µM | 100
O=C(NCCCN1CCOCC1)c1ccc(Nc2nccc(-c3cc4ccccc4s3)n2)cc1 | binding | competition with immobilised ligand | 1 µM | 98
C[C@H]1CCN(c2nccc(-c3cnn4ncccc34)n2)C1 | binding |  | 1 µM | 57
COc1cnc(Nc2cccc(S(N)(=O)=O)c2)nc1N1CCN(c2ccccc2)C(=O)C1 | binding | competition with immobilised ligand | 1 µM | 84
CN([C@@H]1CCc2c(CC(=O)O)c3ccccc3n2C1)S(=O)(=O)c1ccc(F)cc1 | cell-free assay | competition with immobilised ligand | 1 µM | 80
Nc1ncc2c(n1)-c1c([nH]c3ccc(C#CC4CC4)cc13)CCCC2 | binding | competition with immobilised ligand | 1 µM | 98
Cc1cnc(Nc2ccc(C(=O)N3CCC(N4CCCC4)CC3)cc2)nc1-c1cc2ccccc2s1 | binding | competition with immobilised ligand | 1 µM | 100
N[C@@H]1CCN(c2nccc(-c3cnn4ncccc34)n2)C1 | binding |  | 1 µM | 57
CCS(=O)(=O)c1cc2cc(C[C@@](O)(CC(C)(C)c3ccc(F)cc3C(N)=O)C(F)(F)F)[nH]c2cn1 | cell-free assay | competition with immobilised ligand | 1 µM | 100
CN(C)c1nccc(-c2cnn3ncccc23)n1 | binding |  | 1 µM | 74
O=C(NCC1CCOCC1)c1n[nH]cc1NC(=O)c1c(F)cccc1F | binding | competition with immobilised ligand | 1 µM | 77
F[C@@H]1CCN(c2nccc(-c3cnn4ncccc34)n2)C1 | binding |  | 1 µM | 76
CS(=O)(=O)N1CCCC(NC(=O)[C@H](CCC2CCCCC2)NC(=O)c2ccc(CNC(=O)c3cnc4ccccn34)cc2)C1 (stereo partly shown) | cell-free assay | competition with immobilised ligand | 0.1 µM | 100
c1cnn2ncc(-c3ccnc(N4CCC45COC5)n3)c2c1 | binding |  | 1 µM | 61
CSc1cccnc1N1CCN(Cc2nc3ccccc3[nH]2)CC1 | cell-free assay | competition with immobilised ligand | 1 µM | 92
